Values joined by “and” are separate entries in the source; they are usually repeats but may differ in a detail not shown here. Equal values may be shown once.
What was measured:
Calf thymus DNA = assay: Apparent DNA affinity constant; assay type: nucleic-acid assay; conditions: Bos taurus
Procedure, shortened: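 Apparent DNA affinity constant was measured by competition with ethidium bromide. Buffer was 20 mM Na2HPO4/NaH2PO4, 0.1 M NaCl, 1 mM EDTA, pH 7.4, with calf thymus DNA at 10 μg/mL. Values are given in 10^6 M⁻¹.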

L1210 = assay: Ability to reduce the cell count to 50% in L1210 culture cells; assay type: functional; conditions: Mus musculus, read-out: ID50 (the source's name)
Procedure, shortened: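 L1210 cells in exponential growth in RPMI 1640 with 2 mM glutamine, penicillin/streptomycin and 10% FCS, 37 °C, 5% CO2. Drugs dissolved in distilled water were added to cells at 0.8 × 10^5 cells/mL for 48 h, then cells were counted. ID50 is the concentration halving cell proliferation versus controls, from regression of dose-response data; mean of two independent experiments.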

Mus musculus [1] = assay: […] in C38 adenocarcinoma cell line when a dose of 50 mg/kg administered intravenously in mice; assay type: functional, MC-38; conditions: route intravenous
Procedure, shortened: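 C38 colon adenocarcinoma in hybrid BD F1 mice, 10 per test. A standard 3-mm³ tumour fragment was implanted sc. Drugs were given iv at the stated doses on D1 or on D2 + D9, following the Geran et al. NCI protocol.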

Mus musculus [2] = assay: In vivo toxicity test on P388 cells at a dose of 100 mg/kg administered intravenously to mice; assay type: functional; conditions: route intravenous
Procedure, shortened: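 Mice (10 per group) were inoculated ip at D0 with 10^6 P388 leukemia cells and given a single iv dose at D1. Read-outs were weight change (g), median survival day, T/C % versus controls and survivors at D30.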

Mus musculus [3] = assay: Antitumor activity against B16 melanoma cells at a dose of 2.5 mg/kg administered intraperitoneally to mice; assay type: functional; conditions: route intraperitoneal
Procedure, shortened: (§1)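 Hybrid BD F1 mice were inoculated ip at D0 with 0.5 mL of B16 melanoma homogenate (1 g tumor in 10 mL physiological serum). Drugs were given ip daily D1-9. Cisplatin 0.5 mg/kg was the positive control under the same schedule.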

Mus musculus [4] = assay: Antitumor activity against B16 melanoma cells at a dose of 5 mg/kg administered intraperitoneally to mice; assay type: functional; conditions: route intraperitoneal; procedure, shortened: as §1
Mus musculus [5] = assay: Weight change in g when a dose of 20 mg/kg (iv) to L1210 leukemia mice model; assay type: functional
Procedure, shortened: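 Mice received 10^5 L1210 leukemia cells ip at D0, then a single iv drug dose at D1. Read-outs were weight change (g), median survival day, T/C % and survivors at D30.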

Mus musculus [6] = assay: Antitumor activity against P388 leukemia in mice at a dose of 2.5 mg/kg administered intraperitoneally for 5 days; assay type: functional; conditions: route intraperitoneal
Procedure, shortened: (§2)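 CDF1 hybrid male or female mice, 10 per group, were inoculated ip with 10^6 viable P388 cells on day 0. Drugs in distilled water were given ip (0.1 mL/10 g body weight) daily D1-5. Vehicle, 5-fluorouracil and BD 84 were given the same way. T/C = median survival day of treated / controls × 100; T/C > 128% was significant; cures counted at D60.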

Mus musculus [7] = assay: Survivors at day 30 when a dose of 5 mg/kg administered to P388 leukemia infected when tested in 10 mice; assay type: functional
Mus musculus [8] = assay: Antitumor activity against B16 melanoma cells at a dose of 1.25 mg/kg administered intraperitoneally to mice; assay type: functional; conditions: route intraperitoneal; procedure, shortened: as §1
Mus musculus [9] = assay: Antitumor activity against B16 melanoma cells at a dose of 10 mg/kg administered intraperitoneally to mice; assay type: functional; conditions: route intraperitoneal; procedure, shortened: as §1
Mus musculus [10] = assay: Antitumor activity against P388 leukemia in intraperitoneally for 5 days; assay type: functional; procedure, shortened: as §2
Mus musculus [11] = assay: Weight change in g when a dose of 1.25 mg/kg administered intraperitoneally to B16 melanoma infected mice; assay type: functional; conditions: route intraperitoneal
Procedure, shortened: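 Hybrid BDF1 mice were inoculated ip at D0 with 0.5 mL of B16 melanoma homogenate (1 g tumor in 10 mL physiological serum). Drug was given ip daily on days 1-9, with cis-platinum 0.5 mg/kg as positive control on the same schedule.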

Mus musculus [12] = assay: Antitumor activity against P388 leukemia in mice at a dose of 5 mg/kg administered intraperitoneally for 5 days; assay type: functional; conditions: route intraperitoneal
Procedure, shortened: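 CDF1 hybrid male or female mice, 10 per group, were inoculated ip on day 0 with 10^6 viable P388 leukemia cells. Drug in distilled water was given ip (0.1 mL/10 g body weight) daily on days 1-5, with vehicle, 5-fluorouracil and BD 84 controls given the same way. T/C = median survival of treated/controls × 100; T/C > 128% counted as significant.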

Mus musculus [13] = assay: Median survival day in P388 leukemia model when a dose of 10 mg/kg administered intraperitoneally; assay type: functional; conditions: route intraperitoneal
Procedure, shortened: (§3)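 P388 leukaemia in CDF1 hybrid mice, 10 per group. At D0, 10^6 viable cells were inoculated ip, followed by a single ip dose of drug in distilled water on D1. Weight change, median survival day, T/C (treated/control median survival × 100) and survivors at D30 were recorded. Controls were 20 mice.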

Mus musculus [14] = assay: Antitumor activity against P388 leukemia in mice at a dose of 10 mg/kg administered intraperitoneally for 5 days; assay type: functional; conditions: route intraperitoneal; procedure, shortened: as §2
Mus musculus [15] = assay: Weight change in g when a dose of 10 mg/kg administered intraperitoneally to P388 leukemia model; assay type: functional; conditions: route intraperitoneal
Procedure, shortened: (§4)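 P388 model with a single ip dose. Mice (10 per group) were inoculated ip at D0 with 10^6 P388 cells and given one ip drug dose at D1. Body-weight change (g), median survival day, T/C and survivors at D30 were recorded.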

Mus musculus [16] = assay: Weight change in g when a dose of 20 mg/kg administered intraperitoneally to P388 leukemia model; assay type: functional; conditions: route intraperitoneal; procedure, shortened: as §4
Mus musculus [17] = assay: Survivors at day 30 when a dose of 10 mg/kg to P388 leukemia model; 0/10; assay type: functional; procedure, shortened: as §3
Mus musculus [18] = assay: Weight change in g when a dose of 80 mg/kg administered intraperitoneally to P388 leukemia model; assay type: functional; conditions: route intraperitoneal
Procedure, shortened: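 P388 leukemia cells (10^6 viable) inoculated ip on day 0 into CDF1 hybrid male or female mice, 10 per test group. Drug dissolved in distilled water and given as a single ip dose on day 1. Body weight change (g) recorded for each dose group, alongside median survival day, T/C and survivors at D30, against vehicle controls (20 mice).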

Mus musculus [19] = assay: Antitumor activity against C38 adenocarcinoma cells at a dose of 50 mg/kg administered intravenously to mice; tumor volume at D32 (T/C); assay type: functional, MC-38; conditions: route intravenous
Procedure, shortened: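 Hybrid BD F1 mice, 10 per group, were implanted sc with a standard 3-mm3 C38 colon adenocarcinoma fragment. Drugs were given iv at the stated doses on D1 or on D2 + D9. Read-out was tumor size in treated versus control mice (T/C) at the day stated.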

Mus musculus [20] = assay: Median survival day in P388 leukemia model when a dose of 20 mg/kg administered intraperitoneally; assay type: functional; conditions: route intraperitoneal; procedure, shortened: as §3
Mus musculus [21] = assay: Weight change in g when a dose of 40 mg/kg administered intraperitoneally to P388 leukemia model; conditions: route intraperitoneal
Mus musculus [22] = assay: Median survival day in B16 melanoma cell line when a dose of 30 mg/kg administered intraperitoneally to mice; assay type: functional; conditions: route intraperitoneal
Procedure, shortened: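 B16 melanoma in hybrid BD F1 mice. At D0 each mouse was inoculated ip with 0.5 mL of homogenate made from 1 g of tumour in 10 mL of physiological serum. Compounds were given ip daily at the stated doses for 9 days (D1-9), with cis-platinum 0.5 mg/kg under the same schedule as positive control.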

Row | Compound | K aff (Calf thymus DNA) | IC50 (L1210) | T/C (Mus musculus [3]) | T/C (Mus musculus [4]) | T/C (Mus musculus [6]) | T/C (Mus musculus [8]) | T/C (Mus musculus [9]) | Weight change (Mus musculus [11]) | T/C (Mus musculus [12]) | Median survival day (Mus musculus [13]) | T/C (Mus musculus [14]) | Weight change (Mus musculus [15]) | Weight change (Mus musculus [16]) | Survivors (Mus musculus [17]) | Median survival day (Mus musculus [20]) | other results
1 | Cc1cnc(NCCCN(C)C)c2c3cc(O)ccc3n(C)c12 | 270000 M⁻¹ | 0.01 µM | 134% | 206% | 184% | 123% | 48% | 1 g | 236% |  |  |  |  |  |  | Median tumoral volume (Mus musculus [1]): 0 cm*3; T/C (Mus musculus [2]): 236%; Weight change (Mus musculus [5]): -1.1 g; Survivors (Mus musculus [7]): 0; T/C (Mus musculus [10]): Toxic
2 | CCN(CC)CCCNc1ncc(C)c2c1c1cc(O)ccc1n2C | 240000 M⁻¹ | 0.03 µM |  |  | 149% | 133% | 79% | -2.5 g | 166% | 17.8 | 205% | -0.6 g | -1.2 g | 0 | 20.8 | T/C (Mus musculus [3]; 2.5 mg/kg): 145% and 170%; Weight change (Mus musculus [18]; dose 20 mg/kg, in the assay text read “20 mg/kg” for “80 mg/kg”): -1.2 g; Tumor volume (Mus musculus [19]): 18%; Weight change (Mus musculus [21]): -5.2 g
3 | CCN(CC)CCCNc1[nH]cc(C)c2nc3ccc(O)cc3c1-2 | 200000 M⁻¹ | 0.06 µM | 124% | 174% | 162% |  | 205% |  | 170% | 15.1 | 185% | 1.2 g | 0.2 g | 0 | 16.25 | Median survival day (Mus musculus [22]): 9; Weight change (Mus musculus [18]): -1.7 g

From ChEMBL document CHEMBL1124035, “1-Amino-substituted 4-methyl-5H-pyrido[4,3-b]indoles (gamma-carbolines) as tricyclic analogues of ellipticines: a new class of antineoplastic agents” (1988)
